Reference: ChEMBL document CHEMBL3997796 (J Med Chem, 2017)
Activity calls are given as the source filed them. No cut-off for these calls is given here.

How the values were obtained:
Autotaxin [1] = target: T1, Autotaxin (Homo sapiens, UniProt Q13822); assay: Inhibition of recombinant human C-terminal FLAg-tagged ATX lysophospholipase D activity expressed in baculovirus infected sf9 cells using FRET based FS-3 substrate measured every 2 mins for 1 hr by fluorescence assay
Autotaxin [2] = target: T1, Autotaxin; assay: Inhibition of recombinant human C-terminal FLAg-tagged ATX nucleotide pyrophosphate phosphatase activity expressed in baculovirus infected sf9 cells using pNP-TMP as substrate measured every 2 mins for 1 hr by fluorescence assay
[3] = target: T2, Glycerophosphocholine cholinephosphodiesterase ENPP6 (Homo sapiens) (UniProt Q6UWR7); assay: Inhibition of ENPP6 (unknown origin) using pNPPC as substrate measured every 2 mins for 1 hr by […]
T2 sequence (whole entry): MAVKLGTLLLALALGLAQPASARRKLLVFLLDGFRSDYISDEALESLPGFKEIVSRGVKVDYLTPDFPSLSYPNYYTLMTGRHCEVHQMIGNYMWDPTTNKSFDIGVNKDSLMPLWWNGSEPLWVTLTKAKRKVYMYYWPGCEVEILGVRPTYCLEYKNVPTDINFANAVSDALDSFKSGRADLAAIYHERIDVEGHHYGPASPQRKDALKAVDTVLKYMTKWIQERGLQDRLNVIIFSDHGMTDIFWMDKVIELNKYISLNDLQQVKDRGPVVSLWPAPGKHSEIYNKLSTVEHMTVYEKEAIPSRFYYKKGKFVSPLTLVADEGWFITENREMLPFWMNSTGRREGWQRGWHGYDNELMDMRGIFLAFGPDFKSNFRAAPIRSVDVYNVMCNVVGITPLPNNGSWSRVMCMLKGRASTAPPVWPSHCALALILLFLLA
Method in brief: (§1)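 10 nM ENPP6 or ENPP7, 10 μM pNPPC, compound 0–10 μM, triplicate; ENPP6 buffer 100 mM Tris, 500 mM NaCl, 0.05% Triton pH 9.0; ENPP7 buffer 50 mM Tris, 150 mM NaCl, 10 mM taurocholate pH 8.5; 405 nm absorbance every 2 min for 1 h.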

[4] = target: T3, Ectonucleotide pyrophosphatase/phosphodiesterase family member 7 (Homo sapiens) (UniProt Q6UWV6); assay: Inhibition of ENPP7 (unknown origin) using pNPPC as substrate measured every 2 mins for 1 hr by […]; method in brief: as §1
T3 sequence (whole entry): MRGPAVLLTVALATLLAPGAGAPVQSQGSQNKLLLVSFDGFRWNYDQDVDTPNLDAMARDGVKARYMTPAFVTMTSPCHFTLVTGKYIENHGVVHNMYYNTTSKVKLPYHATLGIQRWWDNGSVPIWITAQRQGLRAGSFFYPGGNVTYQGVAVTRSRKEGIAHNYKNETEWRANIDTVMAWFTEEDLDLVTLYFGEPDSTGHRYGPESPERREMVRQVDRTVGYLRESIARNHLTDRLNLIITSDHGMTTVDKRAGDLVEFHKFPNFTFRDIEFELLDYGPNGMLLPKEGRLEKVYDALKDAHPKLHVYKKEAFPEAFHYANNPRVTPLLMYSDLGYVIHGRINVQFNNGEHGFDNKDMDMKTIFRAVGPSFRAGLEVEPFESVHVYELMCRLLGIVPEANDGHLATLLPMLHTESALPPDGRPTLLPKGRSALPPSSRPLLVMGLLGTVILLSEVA

IC50 (Autotaxin [1]) [nM]	inhibition (Autotaxin [2])	inhibition [3]	inhibition [4]	Structure (SMILES)
> 1000	inactive	inactive	inactive	COc1cc(NC(=O)c2cc(S(=O)(=O)N3CCOCC3)c(Cl)cc2Cl)cc(OC)c1OC
> 1000	inactive	inactive	inactive	O=C(Nc1cc(Cl)c(Cl)c(Cl)c1)c1cc(S(=O)(=O)N2CCOCC2)c(Cl)cc1Cl
> 1000	inactive	inactive	inactive	O=S(=O)(Nc1cc(S(=O)(=O)N2CCOCC2)c(Cl)cc1Cl)c1cccc(F)c1
> 1000	inactive	inactive	inactive	O=C(Nc1cc(F)c(F)c(F)c1)c1cc(NN2CCOCC2)c(Cl)cc1Cl
98	inactive	inactive	inactive	O=S(=O)(c1cc(C(=S)Nc2cc(Cl)c(F)c(Cl)c2)c(Cl)cc1Cl)N1CCOCC1
	inactive	inactive	inactive	COC(=O)c1c(F)cc(NC(=O)c2cc(S(=O)(=O)N3CCOCC3)c(Cl)cc2Cl)cc1F
> 1000	inactive	inactive	inactive	O=S(=O)(c1cc(-c2nc3cccc(F)c3o2)c(Cl)cc1Cl)N1CCOCC1
	inactive	inactive	inactive	CN1CCN(S(=O)(=O)c2cc(C(=O)Nc3cc(Cl)c(F)c(Cl)c3)c(Cl)cc2Cl)CC1
> 1000	inactive	inactive	inactive	O=S(=O)(Nc1cccc(F)c1)c1cc(S(=O)(=O)N2CCOCC2)c(Cl)cc1Cl
> 1000	inactive	inactive	inactive	O=S(=O)(c1cc(CNc2ccc(F)c(F)c2)c(Cl)cc1Cl)N1CCOCC1
	inactive	inactive	inactive	N#Cc1c(F)cc(NC(=O)c2cc(S(=O)(=O)N3CCOCC3)c(Cl)cc2Cl)cc1F
> 1000	inactive	inactive	inactive	O=S(=O)(c1cc(N(S(=O)(=O)c2cccc(F)c2)S(=O)(=O)c2cccc(F)c2)c(Cl)cc1Cl)N1CCOCC1
> 1000	inactive	inactive	inactive	O=S(=O)(c1cc(-c2nc3cc(F)c(F)cc3[nH]2)c(Cl)cc1Cl)N1CCOCC1
70	inactive	inactive	inactive	O=S(=O)(c1cc(C(=S)Nc2ccc(F)c(F)c2)c(Cl)cc1Cl)N1CCOCC1
> 1000	inactive	inactive	inactive	CS(=O)(=O)N(C(=O)c1cc(NN2CCOCC2)c(Cl)cc1Cl)c1cc(F)c(F)c(F)c1
	inactive	inactive	inactive	CN1CCN(S(=O)(=O)c2cc(C(=S)Nc3cc(Cl)c(F)c(Cl)c3)c(Cl)cc2Cl)CC1
	inactive	inactive	inactive	O=C(Nc1c(F)c(F)c(F)c(F)c1F)c1cc(S(=O)(=O)N2CCOCC2)c(Cl)cc1Cl
	inactive	inactive	inactive	O=S(=O)(c1cc(CNc2cc(F)c(F)c(F)c2)c(Cl)cc1Cl)N1CCOCC1
	inactive	inactive	inactive	O=S(=O)(c1cc(C(=S)Nc2cccc(F)c2)c(Cl)cc1Cl)N1CCOCC1
	inactive	inactive	inactive	CN1CCN(S(=O)(=O)c2cc(C(=O)Nc3cc(F)c(F)c(F)c3)c(Cl)cc2Cl)CC1
